According to ChEMBL document CHEMBL1641555, “Asymmetric synthesis of phenanthroindolizidine alkaloids with hydroxyl group at the C14 position and evaluation of their antitumor activities” (Bioorg Med Chem Lett, 2011):

Experiments:
[1] = test system: KB; experiment: Cytotoxicity against human KB cells after 96 hrs by WST-8 assay; assay type: functional, cell-based
Outline: (§1)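 KB, A549 and HT-29 cells in exponential growth were seeded at 10³ cells/well. Serially diluted compounds were added the following day and incubated for 96 h. WST-8 reagent was then added for 1 h at 37 °C, and viability was read as absorbance at 450 nm.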

[2] = Antitumor activity against mouse Meth-A cells xenografted in BALB/c mouse assessed as tumor growth inhibition at 25 mg/kg, iv administered on day 1, 5, and 9 measured after 21 days relative to control; assay type: functional
Outline: (§2)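 Meth A sarcoma cells, 2.5 × 10⁵ per mouse, implanted sc in 7-wk-old male BALB/c mice, 5 per group. Compound given iv on days 1, 5 and 9. Tumors excised and weighed on day 21 after inoculation. Inhibition rate (%) = [1 − (mean tumor weight treated)/(mean tumor weight control)] × 100.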

[3] = test system: Mus musculus; experiment: Toxicity in mouse Meth-A cells xenografted BALB/c mouse assessed as mortality at 50 mg/kg, iv; assay type: organism-based; parameters: dose 50 mg/kg, route intravenous; settings: in vivo
Outline: (§3)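 Meth A sarcoma cells, 2.5 × 10⁵ per mouse, inoculated sc into 7-week-old male BALB/c mice, 5 per group. Samples given iv on days 1, 5 and 9. Animals followed to day 21 after tumor inoculation, when tumors were weighed.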

[4] = test system: Mus musculus; experiment: Toxicity in mouse Meth-A cells xenografted BALB/c mouse assessed as mortality at 25 mg/kg, iv; assay type: organism-based; parameters: dose 25 mg/kg, route intravenous; settings: in vivo; outline: as §3
[5] = test system: HT-29; experiment: Cytotoxicity against human HT-29 cells after 96 hrs by WST-8 assay; assay type: functional, cell-based; settings: HT-29, 96 h; outline: as §1
[6] = test system: A549; experiment: Cytotoxicity against human A549 cells after 96 hrs by WST-8 assay; assay type: functional, cell-based; settings: A549, 96 h; outline: as §1
[7] = Antitumor activity against mouse Meth-A cells xenografted in BALB/c mouse assessed as tumor growth inhibition at 50 mg/kg, iv administered on day 1, 5, and 9 measured after 21 days relative to control; assay type: functional; outline: as §2
[8] = test system: Mus musculus; experiment: Toxicity in mouse Meth-A cells xenografted BALB/c mouse assessed as mortality at 100 mg/kg, iv; assay type: organism-based; parameters: dose 100 mg/kg, route intravenous; settings: in vivo; outline: as §3

SMILES	IC50 [1] [µM]	inhibition in vivo at 25 mg/kg [2] [%]	Activity [3]	Activity [4]	IC50 [5] [µM]	IC50 [6] [µM]	inhibition in vivo at 50 mg/kg [7] [%]	Activity [8]
COc1cc2c3c(c4ccc(O)cc4c2cc1OC)[C@@H](O)[C@H]1CCCN1C3	0.003	7.2	Non-toxic	Non-toxic	0.0125	0.0109	12.5	–
COc1cc2c3c(c4ccccc4c2cc1OC)[C@@H](O)[C@H]1CCCN1C3	2.03	–	–	–	0.584	0.604	–	–
COc1ccc2c3c(c4cc(OC)c(OC)cc4c2c1)CN1CCC[C@@H]1[C@@H]3O	0.0474	–	–	–	0.0208	0.0155	–	–
COc1cc2c3c(c4cccc(O)c4c2cc1OC)[C@H](O)[C@@H]1CCCN1C3	0.0014	–	–	–	0.0821	0.0033	–	–
COc1cc2c3c(c4ccc(OC(C)=O)cc4c2cc1OC)[C@H](O)[C@@H]1CCCN1C3	0.0017	54.9	–	Non-toxic	0.0002	0.0015	39.3	–
COc1cc2c3c(c4ccc(F)cc4c2cc1OC)[C@@H](O)[C@H]1CCCN1C3	0.653	–	–	–	0.106	0.0928	–	–
CCc1ccc2c3c(c4cc(OC)c(OC)cc4c2c1)CN1CCC[C@H]1[C@H]3O	0.18	–	–	–	0.135	0.559	–	–
COc1cc2c3c(c4ccccc4c2cc1OC)[C@H](O)[C@@H]1CCCN1C3	0.0175	–	–	–	0.0106	0.0074	–	–
COc1cc2c3c(c4cc(O)ccc4c2cc1OC)[C@H](O)[C@@H]1CCCN1C3	0.0438	–	–	–	0.0068	0.0047	–	–
CCc1ccc2c3c(c4cc(OC)c(OC)cc4c2c1)CN1CCC[C@@H]1[C@@H]3O	1.59	–	–	–	0.321	0.268	–	–
Oc1ccc2c3c(c4ccccc4c2c1)CN1CCC[C@H]1[C@H]3O	1.96	–	–	–	0.458	0.354	–	–
COc1cc2c3c(c4ccc(F)cc4c2cc1OC)[C@H](O)[C@@H]1CCCN1C3	0.049	–	–	–	0.0196	0.0112	–	–
Oc1ccc2c3c(c4cc5c(cc4c2c1)OCO5)CN1CCC[C@H]1[C@H]3O	0.0255	–	–	–	0.135	0.0544	–	–
COc1cc2c(CBr)cc3ccc(OCc4ccccc4)cc3c2cc1OC	–	–	Non-toxic	–	–	–	–	Non-toxic
CCOc1cc2c3c(c4ccc(O)cc4c2cc1OCC)[C@H](O)[C@@H]1CCCN1C3	0.0109	-3.1	Non-toxic	Non-toxic	0.0012	0.0007	-10.6	–
COc1ccc2c3c(c4cc(OC)c(OC)cc4c2c1)CN1CCC[C@H]1[C@H]3O	0.0042	4.3	Non-toxic	–	0.0021	0.0003	–	–
COc1cc2c3c(c4ccc(O)cc4c2cc1OC)[C@H](O)[C@@H]1CCCN1C3 [TYLOPHORIDICINE E]	0.0052	30.6	Toxic	Non-toxic	0.0016	0.0005	–	–
CC1(C)Oc2cc3c4c(c5ccc(O)cc5c3cc2O1)[C@H](O)[C@@H]1CCCN1C4	0.742	–	–	–	0.487	0.928	–	–
